# Results: ChEMBL document CHEMBL5385940 (J Nat Prod, 2024)
# Calls of active or inactive are those of the source. The calls are words filed in the database; no cut-off is given here.
# Tests used:
# 3T3-L1 [1] = assay: Anti-adipogenic activity in mouse 3T3-L1 preadipocytes assessed as inhibition of lipid accumulation incubated for 6 days by Nile Red staining based fluorescence microscopic analysis; type: functional, cell-based; settings: time 6.0 day
# [2] = Cytotoxicity against mouse 3T3-L1 cells assessed as cell viability at 5 uM incubated for 48 hrs by CCK-8 assay relative to control; type: toxicity, cell-based; settings: read-out: Activity
# Procedure, shortened: (§1)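 3T3-L1 preadipocytes seeded at 1 × 10^3 cells/well and left 12 h, then exposed to alkaloids for 48 h. Viability by CCK-8, absorbance at 450 nm, relative to control. Lovastatin 5 μM included. Mean ± SD, n = 3.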
# [3] = Cytotoxicity against mouse 3T3-L1 cells assessed as cell viability at 10 uM incubated for 48 hrs by CCK-8 assay relative to control; type: toxicity, cell-based; settings: read-out: Activity; procedure, shortened: as §1
# [4] = Cytotoxicity against mouse 3T3-L1 cells assessed as cell viability at 1 uM incubated for 48 hrs by CCK-8 assay relative to control; type: toxicity, cell-based; settings: read-out: Activity; procedure, shortened: as §1
# [5] = Cytotoxicity against mouse 3T3-L1 cells assessed as cell viability at 3 uM incubated for 48 hrs by CCK-8 assay relative to control; type: toxicity, cell-based; settings: read-out: Activity; procedure, shortened: as §1
# [6] = Cytotoxicity against mouse 3T3-L1 cells assessed as cell viability at 7.5 uM incubated for 48 hrs by CCK-8 assay relative to control; type: toxicity, cell-based; settings: read-out: Activity; procedure, shortened: as §1
# [7] = Cytotoxicity against mouse 3T3-L1 cells transfected with Lenti-PPARgamma-Luc reporter assessed as cell viability at 0.1 uM incubated for 48 hrs by CCK-8 assay relative to control; type: toxicity, cell-based; settings: read-out: Activity
# Procedure, shortened: (§2)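 3T3-L1-Lenti-PPARγ-Luc reporter cells (lentivirus-transduced) exposed to alkaloids at a range of concentrations. Viability by CCK-8, absorbance at 450 nm, relative to control, used to set maximum noncytotoxic concentrations. Triplicate.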
# [8] = Cytotoxicity against mouse 3T3-L1 cells transfected with Lenti-PPARgamma-Luc reporter assessed as cell viability at 1 uM incubated for 48 hrs by CCK-8 assay relative to control; type: toxicity, cell-based; settings: read-out: Activity; procedure, shortened: as §2
# [9] = Cytotoxicity against mouse 3T3-L1 cells transfected with Lenti-PPARgamma-Luc reporter assessed as cell viability at 5 uM incubated for 48 hrs by CCK-8 assay relative to control; type: toxicity, cell-based; settings: read-out: Activity; procedure, shortened: as §2
# [10] = Cytotoxicity against mouse 3T3-L1 cells transfected with Lenti-PPARgamma-Luc reporter assessed as cell viability at 7.5 uM incubated for 48 hrs by CCK-8 assay relative to control; type: toxicity, cell-based; settings: read-out: Activity; procedure, shortened: as §2
# [11] = Cytotoxicity against mouse 3T3-L1 cells transfected with Lenti-PPARgamma-Luc reporter assessed as cell viability at 10 uM incubated for 48 hrs by CCK-8 assay relative to control; type: toxicity, cell-based; settings: read-out: Activity; procedure, shortened: as §2
# [12] = Cytotoxicity against mouse 3T3-L1 cells transfected with Lenti-PPARgamma-Luc reporter assessed as cell viability at 2 uM incubated for 48 hrs by CCK-8 assay relative to control; type: toxicity, cell-based; settings: read-out: Activity; procedure, shortened: as §2
# [13] = Cytotoxicity against mouse 3T3-L1 cells transfected with Lenti-PPARgamma-Luc reporter assessed as cell viability at 3 uM incubated for 48 hrs by CCK-8 assay relative to control; type: toxicity, cell-based; settings: read-out: Activity; procedure, shortened: as §2
# [14] = Cytotoxicity against mouse 3T3-L1 cells transfected with Lenti-PPARgamma-Luc reporter assessed as cell viability at 4 uM incubated for 48 hrs by CCK-8 assay relative to control; type: toxicity, cell-based; settings: read-out: Activity; procedure, shortened: as §2
# 3T3-L1 [15] = assay: Anti-adipogenic activity in mouse 3T3-L1 cells transfected with Lenti-PPARgamma-Luc reporter assessed as inhibition of PPARgamma expression by luminescence based microplate reader analysis; type: functional, cell-based
# 3T3-L1 [16] = assay: Inhibition of adipogenesis in mouse 3T3-L1 cells assessed as downregulation of PPARgamma relative protein level […] by Western blot analysis; type: functional, cell-based
# Procedure, shortened: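 Differentiated 3T3-L1 adipocytes treated with alkaloids at several doses. Lysed in RIPA with PMSF on ice for 30 min. Proteins transferred to PVDF and blocked with 5% skim milk for 2 h at 25 °C. Primary antibody 2 h, HRP secondary 1 h. PPARγ protein level expressed relative to control. n = 3.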
# [17] = Cytotoxicity against mouse 3T3-L1 cells assessed as cell viability at 15 uM incubated for 48 hrs by CCK-8 assay relative to control; type: toxicity, cell-based; settings: read-out: Activity; procedure, shortened: as §1
# [18] = Cytotoxicity against mouse 3T3-L1 cells assessed as cell viability at 20 uM incubated for 48 hrs by CCK-8 assay relative to control; type: toxicity, cell-based; settings: read-out: Activity; procedure, shortened: as §1
# [19] = Cytotoxicity against mouse 3T3-L1 cells assessed as cell viability at 25 uM incubated for 48 hrs by CCK-8 assay relative to control; type: toxicity, cell-based; settings: read-out: Activity; procedure, shortened: as §1
# [20] = Cytotoxicity against mouse 3T3-L1 cells transfected with Lenti-PPARgamma-Luc reporter assessed as cell viability at 2.5 uM incubated for 48 hrs by CCK-8 assay relative to control; type: toxicity, cell-based; settings: read-out: Activity; procedure, shortened: as §2
# [21] = Cytotoxicity against mouse 3T3-L1 cells transfected with Lenti-PPARgamma-Luc reporter assessed as cell viability at 15 uM incubated for 48 hrs by CCK-8 assay relative to control; type: toxicity, cell-based; settings: read-out: Activity; procedure, shortened: as §2
# [22] = Cytotoxicity against mouse 3T3-L1 cells transfected with Lenti-PPARgamma-Luc reporter assessed as cell viability at 20 uM incubated for 48 hrs by CCK-8 assay relative to control; type: toxicity, cell-based; settings: read-out: Activity; procedure, shortened: as §2
# [23] = Cytotoxicity against mouse 3T3-L1 cells assessed as cell viability at 2.5 uM incubated for 48 hrs by CCK-8 assay relative to control; type: toxicity, cell-based; settings: read-out: Activity; procedure, shortened: as §1
Structure (SMILES),Activity (3T3-L1 [1]),"viability at 48 h, 5 µM [2]","viability at 48 h, 10 µM [3]","viability at 48 h, 0.1 µM [7]","viability at 48 h, 1 µM [8]","viability at 48 h, 5 µM [9]","viability at 48 h, 7.5 µM [10]","viability at 48 h, 10 µM [11]",Activity (3T3-L1 [15]),IC50 (3T3-L1 [15]),inhibition (3T3-L1 [16]),"viability at 48 h, 15 µM [17]","viability at 48 h, 20 µM [18]","viability at 48 h, 25 µM [19]","viability at 48 h, 2.5 µM [20]","viability at 48 h, 15 µM [21]","viability at 48 h, 20 µM [22]","viability at 48 h, 2.5 µM [23]",also measured
C=C(c1ccc(O)c(Oc2cc3c(cc2OC)CCN(C)[C@@H]3Cc2ccc(OC)cc2)c1)[C@H]1c2cc(O)c(OC)cc2CCN1C,Dose-Dependent Effect,> 80%,< 80%,> 80%,> 80%,> 80%,< 80%,< 80%,Dose-Dependent Effect,4.5 µM,Active,,,,,,,,"viability at 48 h, 1 µM [4]: > 80%; viability at 48 h, 3 µM [5]: > 80%; viability at 48 h, 7.5 µM [6]: < 80%; viability at 48 h, 2 µM [12]: > 80%; viability at 48 h, 3 µM [13]: > 80%; viability at 48 h, 4 µM [14]: > 80%"
C=C(c1ccc(O)c(Oc2cc3c(cc2OC)CCN(C)[C@@H]3Cc2ccc(OC)cc2)c1)[C@@H]1c2cc(OC)c(OC)cc2CCN1C,Dose-Dependent Effect,> 80%,> 80%,> 80%,> 80%,> 80%,> 80%,> 80%,Dose-Dependent Effect,10.7 µM,Active,> 80%,< 80%,< 80%,> 80%,> 80%,< 80%,,
C=C(c1ccc(O)c(Oc2cc3c(cc2OC)CCN(C)[C@@H]3Cc2ccc(OC)cc2)c1)[C@@H]1c2cc(O)c(OC)cc2CCN1C,Dose-Dependent Effect,> 80%,> 80%,> 80%,> 80%,> 80%,> 80%,> 80%,Dose-Dependent Effect,8.8 µM,Active,< 80%,< 80%,,> 80%,< 80%,< 80%,> 80%,
CC[C@H](C)C(=O)O[C@H]1C[C@@H](C)C=C2C=C[C@H](C)[C@H](CC[C@@H]3C[C@@H](O)CC(=O)O3)[C@H]21 [LOVASTATIN],,> 80%,,,,,,,,,,,,,,,,,
COc1ccc(C[C@@H]2c3cc(Oc4cc(C[C@@H]5c6cc(O)c(OC)cc6CCN5C)ccc4O)c(OC)cc3CCN2C)cc1 [ISOLIENSININE],Dose-Dependent Effect,> 80%,> 80%,> 80%,> 80%,> 80%,> 80%,> 80%,Dose-Dependent Effect,,Active,< 80%,< 80%,,> 80%,< 80%,< 80%,> 80%,
C=C(c1ccc(OC)cc1)[C@@H]1c2cc(Oc3cc(C[C@H]4c5cc(OC)c(OC)cc5CCN4C)ccc3O)c(OC)cc2CCN1C,Dose-Dependent Effect,> 80%,> 80%,> 80%,> 80%,> 80%,> 80%,> 80%,Dose-Dependent Effect,,Active,> 80%,< 80%,< 80%,> 80%,> 80%,< 80%,,
COc1ccc(C[C@@H]2c3cc(Oc4cc(/C=C5\CN(C)CCc6cc(OC)c(OC)cc65)ccc4O)c(OC)cc3CCN2C)cc1,Dose-Dependent Effect,> 80%,> 80%,> 80%,> 80%,> 80%,> 80%,> 80%,Dose-Dependent Effect,,Active,> 80%,< 80%,< 80%,> 80%,> 80%,< 80%,,
COc1ccc(C[C@@H]2c3cc(Oc4cc(C[C@@H]5c6cc(OC)c(OC)cc6CCN5C)ccc4O)c(OC)cc3CCN2C)cc1 [NEFERINE],Dose-Dependent Effect,> 80%,> 80%,> 80%,> 80%,> 80%,> 80%,> 80%,Dose-Dependent Effect,6.1 µM,Active,< 80%,< 80%,,> 80%,< 80%,< 80%,> 80%,
